Test results: ChEMBL document CHEMBL2331325, “Antioxidant lignans and chromone glycosides from Eurya japonica” (J Nat Prod, 2013)

Legend:
RAW264.7 [1] = experiment: Inhibition of LPS-induced NO production in mouse RAW264.7 cells after 24 hrs at 20 ug/ml; format: functional; design: scale not given: the % may be the effect or the level left
[2] = Cytotoxicity against mouse RAW264.7 cells assessed as cell viability at 20 ug/ml after 24 hrs by MTT assay; format: cell-based; conditions: read-out: Activity
Summary of the method: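 Viability of RAW 264.7 cells measured by MTT after 24 h co-treatment with LPS (1000 ng/mL) and compound at 20 μg/mL. Compounds dissolved in DMSO and diluted in sterile PBS.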

[3] = test system: Radical scavenging activity; experiment: Antioxidant activity assessed as DPPH radical scavenging activity […]; format: functional
Summary of the method: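 Shaken in the dark at room temperature for 30 min, then absorbance read at 517 nm. Negative control without compound. ED50 taken as the concentration scavenging 50% of DPPH radicals.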

RAW264.7 [4] = experiment: Inhibition of LPS-induced NO production in mouse RAW264.7 cells after 24 hrs; format: functional, cell-based; conditions: RAW264.7, 24 h

Compound | Activity (RAW264.7 [1]) [%] | viability at 24 h, 20 ug/ml [2] [%] | ED50 [3] [µM] | IC50 (RAW264.7 [4]) [µM]
O=C1c2c(O)cc(O)cc2O[C@H](c2ccc(O)c(O)c2)[C@H]1O[C@@H]1O[C@H](CO)[C@@H](O)[C@H](O)[C@H]1O | 35.55 | 101 | 33.5 | –
O=C1c2c(O)cc(O)cc2O[C@@H](c2ccc(O)c(O)c2)[C@H]1O[C@@H]1OC[C@@H](O)[C@H](O)[C@H]1O | 36.7 | 102 | 26.5 | –
O=c1c(O[C@@H]2OC[C@H](O)[C@H](O)[C@H]2O)coc2cc(O)cc(O)c12 | 38.07 | 106 | 133 | –
O=C1c2c(O)cc(O)cc2OC(c2ccc(O)c(O)c2)C1O[C@@H]1OC[C@@H](O)[C@H](O)[C@H]1O (single isomer, unassigned) | 37.84 | 107 | 25.2 | –
O=c1c(O)c(-c2ccc(O)c(O)c2)oc2cc(O)cc(O)c12 [QUERCETIN] | – | – | – | 1.3
O=C1c2c(O)cc(O)cc2O[C@H](c2ccc(O)c(O)c2)[C@H]1O[C@@H]1OC[C@@H](O)[C@H](O)[C@H]1O | 33.26 | 105 | 30.4 | –
O=C(/C=C/c1ccc(O)cc1)OC[C@H]1O[C@@H](OCCc2ccc(O)c(O)c2)[C@H](O)[C@@H](O)[C@@H]1O | – | – | 33 | –
COc1cc(O[C@@H]2O[C@H](CO)[C@@H](O)[C@H](O)[C@H]2O)cc(O)c1OC | – | – | > 100 | –
COc1cc([C@H]2c3cc(O)c(OC)cc3C[C@@H](CO)[C@@H]2CO[C@@H]2O[C@@H](C)[C@H](O)[C@@H](O)[C@H]2O)ccc1O [AVICULIN] | 39.68 | 112 | 44.8 | –
Cc1c(C)c2c(c(C)c1O)CC[C@@](C)(CCC[C@H](C)CCC[C@H](C)CCCC(C)C)O2 | – | – | 27.2 | –
O=C1c2c(O)cc(O)cc2O[C@H](c2ccc(O)c(O)c2)[C@@H]1O[C@@H]1OC[C@@H](O)[C@H](O)[C@H]1O | 35.32 | 108 | 26.6 | –
CC[C@H](CC[C@@H](C)[C@H]1CC[C@H]2[C@@H]3CC=C4C[C@@H](O[C@@H]5O[C@H](CO)[C@@H](O)[C@H](O)[C@H]5O)CC[C@]4(C)[C@H]3CC[C@]12C)C(C)C | – | – | > 100 | –
COc1cc([C@@H]2c3c(cc(OC)c(O)c3OC)C[C@H](CO)[C@H]2CO[C@@H]2O[C@H](CO)[C@@H](O)[C@H](O)[C@H]2O)cc(OC)c1O | 38.76 | 104 | 26.6 | –
COc1cc([C@H]2c3c(cc(OC)c(O)c3OC)C[C@@H](CO[C@@H]3O[C@H](CO)[C@@H](O)[C@H](O)[C@H]3O)[C@@H]2CO)cc(OC)c1O | 39.22 | 101 | 37.6 | –
O=c1c(O[C@@H]2OC[C@@H](O)[C@H](O)[C@H]2O)coc2cc(O)cc(O)c12 | 36.24 | 102 | > 100 | –
O=C1C=CC(O)(CCO[C@@H]2O[C@H](COC(=O)/C=C/c3ccc(O)cc3)[C@@H](O)[C@H](O)[C@H]2O)C=C1 | – | – | > 100 | –
O=C1c2c(O)cc(O)cc2O[C@@H](c2ccc(O)c(O)c2)[C@@H]1O[C@@H]1O[C@H](CO)[C@@H](O)[C@H](O)[C@H]1O | 35.78 | 105 | 36.2 | –
COc1cc(CCCO)cc(OC)c1O[C@@H]1O[C@H](CO)[C@@H](O)[C@H](O)[C@H]1O | – | – | > 100 | –
O=C1O[C@H]2[C@H](O)[C@@H](O)[C@H](CO)O[C@@H]2c2c1cc(O)c(O)c2O | – | – | > 100 | –
COc1cc2c(c(OC)c1O)[C@@H]1c3c(cc(OC)c(O)c3OC)OC[C@H](C2)[C@@H]1CO[C@@H]1O[C@H](CO)[C@@H](O)[C@H](O)[C@H]1O | 38.99 | 106 | 23.4 | –
C=C(C)[C@@H]1CC[C@]2(C(=O)O)CC[C@]3(C)[C@H](CC[C@@H]4[C@@]5(C)CC[C@H](O)C(C)(C)[C@@H]5CC[C@]43C)[C@@H]12 [BETULINIC ACID] | 56.19 | 60.3 | > 100 | –
COc1cc(CO)cc(OC)c1O[C@@H]1O[C@H](CO)[C@@H](O)[C@H](O)[C@H]1O | – | – | > 100 | –
COc1ccc(O[C@@H]2O[C@H](CO)[C@@H](O)[C@H](O)[C@H]2O)cc1OC | – | – | > 100 | –
COc1cc2c(c(OC)c1O)[C@H]1c3c(cc(OC)c(O)c3OC)OC[C@@H](C2)[C@H]1CO[C@@H]1O[C@H](CO)[C@@H](O)[C@H](O)[C@H]1O | 40.37 | 110 | 24.7 | –
COc1cc(CCO)cc(OC)c1O[C@@H]1O[C@H](CO)[C@@H](O)[C@H](O)[C@H]1O | – | – | > 100 | –
O=c1c(O[C@@H]2O[C@H](CO)[C@@H](O)[C@H](O)[C@H]2O)coc2cc(O)cc(O)c12 | 53.79 | 105 | > 100 | –
COc1cc(O[C@@H]2O[C@H](CO)[C@@H](O)[C@H](O)[C@H]2O)cc(OC)c1OC | – | – | > 100 | –
